The values below come from ChEMBL document CHEMBL5331136, “Design, Synthesis, and Biological Evaluation of Novel Spiro Imidazobenzodiazepines to Identify Improved Inhaled Bronchodilators” (J Med Chem, 2023).

≈ marks a conversion by molar mass, not a printed value. Calls of active or inactive are those of the source. The calls are words filed in the database; no cut-off is given here. Some results are limits rather than exact numbers.

Data set [1] is described as follows: Inhibition of sensorimotor coordination in Swiss Webster mouse at 40 mg/kg, po measured after 10 to 30 mins by rotarod analysis. The class given is toxicity, organism-based. As to conditions: in vivo, time 10-30 min. Put shortly:
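Female Swiss Webster mice, 10 weeks old, trained on rotarod at 15 rpm for 3 min. Single oral gavage, 100 µL, in 2.5% PEG400/97.5% 2% HPMC. Tested 3 min at 10, 30 and 60 min after dosing; fall time recorded at second fall. n = 12, two-way repeated-measures ANOVA with Bonferroni posttest.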
On the technique in general: The rotarod test checks motor coordination on a turning rod.

The next data set relates to Trachea. Put plainly: Induction of smooth muscle relaxation in Hartley guinea pig trachea ring assessed as reduction in substance P induced smooth muscle constriction at 25 uM measured after 30 mins. The class given is functional, tissue-based. As to conditions: Cavia porcellus.
Data set [2] addresses GABA-A receptor; anion channel. Put plainly: Displacement of [3H]flunitrazepam from GABAA receptor in rat brain extract. The class given is tissue-based.
A short description of data set [3]: Metabolic stability in human liver S9 fraction assessed as parent compound remaining at 10 uM measured after 120 mins in presence of NADPH by LC-MS/MS analysis. Format: ADME, subcellular. The conditions noted are these: liver S9 fraction, read-out: Stability.
The subject of another data set is HEK293. Put plainly: Cytotoxicity against HEK293 cells assessed as lethal dose measured after 18 hrs by CellTiter-Glo assay. As to conditions: Homo sapiens, read-out: LD50 (the source's name). Format: functional. Put shortly: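 HEK293T cells grown in DMEM/high glucose with NEAA, HEPES, pen/strep, 10% heat-inactivated FBS. Plated 15,000 cells/well, then 4 h at 37 °C, 5% CO2. Compound added as 1:3 serial dilutions, top final concentration 300 µM. After 18 h, read luminescence by CellTiter-Glo. DMSO negative control, aminoketone positive control. Three independent experiments in quadruplicate, variable-slope nonlinear regression.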
In general terms: In ATP-based viability assays light output follows the ATP content of the culture.

The nature of data set [4]: Metabolic stability in human liver S9 fraction assessed as parent compound remaining at 10 uM measured after 120 mins in presence of UDP-glucuronic acid by LC-MS/MS analysis. As to conditions: read-out: Stability. The class given is ADME, subcellular. A digest of the protocol:
(§1)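 Liver S9 (human or mouse), protein 0.5 mg/mL, compound 10 µM (from 1 mM DMSO stock), phosphate buffer pH 7.4, […], alamethicin 0.0225 mg/mL final. Preincubated 5 min at 37 °C, then S9 added. Aliquots at 0 and 120 min quenched in cold methanol with 5 µM 4,5-diphenylimidazole internal standard. Parent remaining from LC-MS/MS peak-area ratio. Two independent assays in triplicate (n = 6).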

Data set [5] in a line: Metabolic stability in mouse liver S9 fraction assessed as parent compound remaining at 10 uM measured after 120 mins in presence of UDP-glucuronic acid by LC-MS/MS analysis. Format: ADME, subcellular. The conditions noted are these: read-out: Stability. Put shortly:
as §1

Data set [6] can be described thus: Aqueous solubility of the compound at […] under shaking condition for 24 hrs by UV absorbance based analysis. The class given is physicochemical. The conditions noted are these: buffer, 24 h.
Data set [7] is described as follows: Metabolic stability in mouse liver S9 fraction assessed as parent compound remaining at 10 uM measured after 120 mins in presence of NADPH by LC-MS/MS analysis. The class given is ADME, subcellular. As to conditions: read-out: Stability.
For the next data set, the system named is Mus musculus. Kind of data set: Induction of bronchodilation in A/J mouse assessed as reduction in sRaw values at 7.2 mg/kg administered as nebulized compound. The class given is functional, organism-based. A digest of the protocol: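 Female A/J mice, no allergen sensitization, trained 5 days in a double-chamber plethysmograph while conscious. Compound nebulized in PBS at 7.2 mg/kg, then five nebulized methacholine challenges (in water). Each nebulization under 1 min, 3 min recording, 1 min pause. sRaw calculated per interval. n = 12, two-way repeated-measures ANOVA against vehicle.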

For data set [8], the target named is GABA-A receptor; anion channel (Rattus norvegicus) (UniProt O09028+P15431+P18506+P18508+P19969+P20236+P23574+P23576+P28471+P28473+P30191+P62813+P63079+P63138+Q91ZM7+Q9ES14). Put plainly: Displacement of [3H]flunitrazepam from GABAA receptor in rat brain extract at 10 uM relative to control. Format: tissue-based.

For `O=C(O)c1ncn2c1C1(CC1)N=C(c1ccccc1F)c1cc(Br)ccc1-2`, the figures for the Activity result in data set [1] and in data set [8] were “Non-Toxic” and 97%, respectively. For the same compound, the result in the data set on Trachea and with Mus musculus was Active. Also, in data set [2], the IC50 was found to be 9 µM. The remaining at 2 h, 10 µM in data set [3] is 104%; in data set [4], 69%; in data set [5] it was 90%; in data set [7], 120%. In addition, the CC50 with HEK293 is over 300 µM. The compound further yielded a solubility in [6] of 8.2 mM (≈ 3500 µg/mL).

The term IC50 denotes the midpoint of a concentration-inhibition curve. What is called solubility is the concentration that dissolves in the medium under given conditions. Lower therefore signals little dissolved substance.
